# Compound activity from PubChem.
# TAAR1 antag – human TAAR1 antagonism. Q96RJ0. CHO RD-HGA16 TAAR1, Fluo-8 calcium fluorescence, antagonist. inhibition, % at 3 µM. hit rate 1.5% among 360,000. AID 624466;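 active = inhibition above a per-plate cutoff, the mean inhibition of test compounds on that plate plus 3 SD, cut at about 49% in these data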;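 note: 0% = DMSO plus EC80 beta-PEA response and 100% = DMSO alone without agonist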
#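 Test system: hTAAR1-expressing CHO RD-HGA16 cells, Gα16-coupled; Probe or stimulus: EC80 β-phenethylamine stimulus; Compound dosing: single nominal final test compound concentration of 3 µM; Timing: 140 s kinetic read after compound, 140 s after agonist; Signal: Fluo-8 calcium-sensitive fluorescence; Measure: % inhibition of agonist calcium response; Controls: DMSO and EC80 PEA controls.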
# TAAR1 ag – agonists of human TAAR1 | Q96RJ0 | CHO RD-HGA16 TAAR1, Fluo-8 calcium fluorescence; vehicle wells 0%, saturating PEA agonist 100% | activation, % at 3 µM | hit rate 0.99% among 360,000 | AID 624467;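 active = activation above the mean activation of all test compounds in the run plus 3 SD, cut at about 38% in these data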
#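 System: CHO-derived RD-HGA16 cells with stable Gα16 and human TAAR1 / Times: 17-24 h plating, Fluo-8 75 min 37 °C, 30 min RT / Technique: calcium-sensitive Fluo-8 signal, excitation 470-495, emission 515-575 nm / Measure: % activation relative to PEA EC100 response / Benchmarks: DMSO and PEA EC100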
# OXTR potentiate – potentiators of human oxytocin receptor; P30559; CHO-OTR cells, Fluo-8 calcium fluorescence, potentiator mode; 0% = oxytocin EC15, 100% = EC100; activation, % at 3 µM; hit rate 0.061% among 320,000; AID 2445;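 active = activation above that plate's cutoff, the mean activation of tested compounds plus 3 SD, cut at about 6.6% in these data, passing the limit was not always enough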;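 note: 100% uses oxytocin at 75 nM as the full agonist control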
# Target sequence (P30559 whole entry, looked up): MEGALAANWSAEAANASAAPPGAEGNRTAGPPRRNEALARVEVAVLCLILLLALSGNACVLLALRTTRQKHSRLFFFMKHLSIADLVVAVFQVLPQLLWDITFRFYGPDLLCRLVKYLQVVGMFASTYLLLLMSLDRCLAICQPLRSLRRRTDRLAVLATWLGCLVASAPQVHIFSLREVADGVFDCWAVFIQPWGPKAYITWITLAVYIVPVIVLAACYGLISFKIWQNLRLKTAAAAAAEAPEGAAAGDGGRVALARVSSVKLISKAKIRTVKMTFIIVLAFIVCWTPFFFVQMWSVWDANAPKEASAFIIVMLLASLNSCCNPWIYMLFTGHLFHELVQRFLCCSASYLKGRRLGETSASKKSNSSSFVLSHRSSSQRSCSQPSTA
#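 Measured by – Fluo-8 calcium dye fluorescence · Test system – human OTR in CHO cells · Dosing – one concentration, 3.0 µM compound · Controls – EC15 oxytocin alone as 0%, 75 nM oxytocin as 100% · Evaluation – normalized max/min fluorescence ratio, % activation · Timing – 6 min pre-incubation, 100 s read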
# V1R ag counter – counter-screen for oxytocin receptor agonists: human V1a receptor agonists; P37288; CHO-V1R cells, Fluo-8 calcium fluorescence, agonist mode; 0% DMSO, 100% 3 nM vasopressin; activation, % at 3 µM; hit rate 0.25% among 320,000;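 active = activation above the mean activation of all tested compounds plus 3 SD, per screening run, cut at about 20% in these data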;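 note: signal is peak over basal fluorescence ratio across a 100 second FLIPR read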
# OXTR ag – agonists of human oxytocin receptor; P30559; hit rate 0.32% among 320,000; AID 2435; activation, % at 3 µM; CHO-OTR cells, Fluo-8 calcium fluorescence; normalized: DMSO 0%, oxytocin 100%;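 active = activation above the mean of all tested compounds plus 3 SD, cutoff set per screening run, cut at about 20% in these data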;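 note: peak over basal fluorescence ratio from a 100 s FLIPR kinetic read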
# Starred values were filed as active, the others as inactive; nt = no result shown. The list is not random: actives were taken first. Their share in the collection is about 2.3%.
SMILES,TAAR1 antag,TAAR1 ag,OXTR potentiate,V1R ag counter,OXTR ag
COC(=O)C1=C[C@@H](C(=O)OC)C2C3=C(C(=O)C24CCCCC4)[C@H](C)n2c(=O)n(C)c(=O)n2[C@@H]3C1 (stereo partly drawn),-3,9,0,0,1
O=C(CCSCCC(=O)NN=Cc1ccccc1O)NN=Cc1ccccc1O,48,44*,nt,nt,nt
O=C(C1CCCN(c2ncnc3c2nc2n3CCCCC2)C1)N1CCN(c2ccc(Cl)cc2)CC1 (stereo not drawn),77*,38*,-20,3,3
CC(C)c1ccc(OCc2ccc(C(=O)N3CCN(c4ccccn4)CC3)cc2)cc1,57*,8,-9,1,0
CCN(CC)c1ccc2cc(-c3nnc(-c4ccncc4)o3)c(=O)oc2c1,23,40*,nt,nt,nt
CC(=O)CC(=O)O[C@@H]1C=C[C@H](NC(=O)OC(C)(C)C)C1,-3,1,nt,nt,nt
O=C(Nc1ccncc1)c1ccc2c(c1)S(=O)(=O)c1ccccc1C2=O,52*,38*,-16,8,10
Cc1ccc(C)c(NC(=O)CN(C)C(=O)c2oc3c(Cl)cccc3c2C)c1,30,9,-4,0,-2
O=C(Cn1cnc2sc(-c3ccccc3)cc2c1=O)NCCc1ccccc1,8,39*,-12,0,0
COc1ccc(-c2nn(-c3ccccc3)cc2/C=N/NC(=O)c2ccc(Br)o2)cc1,61*,18,-14,2,2
Cc1ccccc1NC(=O)C(=O)NCC1CCCN1S(=O)(=O)c1cccs1 (stereo not drawn),-8,1,-15,-1,-1
O=C1NC[C@@H](CCCCN2CCN(Cc3ccccc3)C(=O)C2=O)N(CC2CCCCC2)C1=O,-4,3,nt,nt,nt
CC(CCl)n1c(=O)c2ccccc2n1C(=O)c1ccccc1 (stereo not drawn),-39,5,nt,nt,nt
O=C(NCc1ccc(Cl)cc1)c1ccc(-n2cccn2)nc1,8,41*,-1,-1,-1
O=C(OCn1ncc(Cl)c(Cl)c1=O)c1ccccc1Cl,12,18,17*,-2,-2
COc1ccc(CNC(=O)C2CCC(CNS(=O)(=O)c3ccc(C)cc3)CC2)cc1 (stereo not drawn),10,5,-8,6,2
Cc1cccc(OCC(=O)OCC(=O)Nc2sccc2C(N)=O)c1,55*,30,-10,13,18
COc1ccc(NC(=O)c2cc(-c3ccco3)nc3ccccc23)cc1,16,6,-10,0,1
O=C(O)/C=C/C(=O)NC1CCCCCCCCCCC1,-4,5,-8,9,9
Cc1ccc(CNC(=O)C2COc3ccccc3O2)cc1 (stereo not drawn),-16,1,-8,-1,-2
COc1cccc(NC(=O)N(C)C[C@H]2OCc3cn(nn3)CCCC(=O)N([C@H](C)CO)C[C@@H]2C)c1,15,3,nt,nt,nt
CCCOc1ccc(CCc2n[nH]c(=S)n2Cc2ccccc2)cc1,51*,0,-13,3,-1
COc1cccc(Cn2cccc(NC(=O)Nc3ccc(C#N)cc3)c2=O)c1,53*,8,-28,8,9
O=C(N/N=C/c1ccccn1)c1cc(-c2ccc3ccccc3c2)n[nH]1,71*,20,-16,2,3
COc1cccc(NC(=O)CN(C)C(=O)c2cn(-c3ccccc3)nc2-c2cccs2)c1,61*,11,-7,2,0
SMILES,TAAR1 antag,TAAR1 ag,OXTR potentiate,V1R ag counter,OXTR ag
C[C@@H]1CN([C@@H](C)CO)C(=O)c2ccccc2-c2ccccc2CO[C@@H]1CN(C)Cc1ccc(Cl)c(Cl)c1,-4,6,nt,nt,nt
CCOC(=O)N1CCN(S(=O)(=O)N2CCCC(C(=O)NCCCN3CCCCC3)C2)CC1 (stereo not drawn),-2,2,-8,-1,1
O=C(CCc1ccccc1)NCCSCc1c(F)cccc1Cl,2,0,-1,1,-3
C=C(C(=O)c1ccccc1)C(NC(C)(C)C)c1ccccc1 (stereo not drawn),-2,0,nt,nt,nt
CC(C)(C)S(=O)N1C[C@@H]2CC(=O)C(CCO)=C2[C@H]1CCO (stereo partly drawn),-1,8,nt,nt,nt
COc1cc(OC)c(OC)cc1/C=C1\CC(C)C/C(=C\c2cc(OC)c(OC)cc2OC)C1=O (stereo not drawn),51*,11,-19,4,3
CS(=O)(=O)Nc1ccc(-c2ccc3nccn3c2)cc1,1,2,nt,nt,nt
Cc1ccc(S(=O)(=O)CCC(=O)NCCN2C(=O)S/C(=C\c3ccccc3)C2=O)cc1,55*,16,-11,11,9
COc1ccc(-c2cc(C(=O)NNC(=O)c3csc(N4CCOCC4)n3)c3ccccc3n2)cc1OC,58*,14,-4,1,0
Cn1c(=O)c2cc(NC(=O)Nc3cccnc3)ccc2n1-c1ccc(C(C)(C)C)cc1,42,3,nt,nt,nt
CN(C)CCCN(C(=O)c1ccc(S(=O)(=O)N2CCOCC2)cc1)c1nc2ccc(F)cc2s1,14,8,-4,5,2
COCCNC(=S)N(C)[C@H]1C[C@H]2c3[nH]c4c(-c5ccccc5)cccc4c3CCN2C(=O)[C@H]1[C@H](C)O,-2,3,nt,nt,nt
CN1C(=O)CSc2ccc(NC(=O)N3CCc4ccccc43)cc21,56*,20,-2,0,-1
O=C(COc1ncnc2cc([N+](=O)[O-])ccc12)NC(=O)NC1CCCCC1,-2,41*,-6,1,1
Cc1ccc(NC(=O)c2cc(-c3cccc(O)c3)on2)cc1C,52*,4,-4,1,0
COc1ccc(OC)c2sc(N(CCCN(C)C)C(=O)c3ccc(S(=O)(=O)N4CCc5ccccc5C4)cc3)nc12,nt,nt,-7,2,11
COc1ccc(OCC(=O)Nc2cccc(-c3nc4ccccc4o3)c2)cc1,49*,11,0,0,-1
O=C(NCCn1cc(SCC(=O)N2CCOCC2)c2ccccc21)c1c(F)cccc1F,28,7,0,2,1
